Laboratory results published in ChEMBL document CHEMBL3286393 (J Med Chem, 2014).
The source made the active and inactive calls. The calls are words filed in the database; no cut-off is given here.

Columns and labels:
[1] = target: T1, Polyunsaturated fatty acid 5-lipoxygenase (Homo sapiens, UniProt P09917); assay: Inhibition of human recombinant 5-LO expressed in Escherichia coli Bl21 (DE3) using arachidonic acid as substrate preincubated for 10 mins measured after 10 mins by RP-HPLC analysis
T1 sequence (P09917 whole entry): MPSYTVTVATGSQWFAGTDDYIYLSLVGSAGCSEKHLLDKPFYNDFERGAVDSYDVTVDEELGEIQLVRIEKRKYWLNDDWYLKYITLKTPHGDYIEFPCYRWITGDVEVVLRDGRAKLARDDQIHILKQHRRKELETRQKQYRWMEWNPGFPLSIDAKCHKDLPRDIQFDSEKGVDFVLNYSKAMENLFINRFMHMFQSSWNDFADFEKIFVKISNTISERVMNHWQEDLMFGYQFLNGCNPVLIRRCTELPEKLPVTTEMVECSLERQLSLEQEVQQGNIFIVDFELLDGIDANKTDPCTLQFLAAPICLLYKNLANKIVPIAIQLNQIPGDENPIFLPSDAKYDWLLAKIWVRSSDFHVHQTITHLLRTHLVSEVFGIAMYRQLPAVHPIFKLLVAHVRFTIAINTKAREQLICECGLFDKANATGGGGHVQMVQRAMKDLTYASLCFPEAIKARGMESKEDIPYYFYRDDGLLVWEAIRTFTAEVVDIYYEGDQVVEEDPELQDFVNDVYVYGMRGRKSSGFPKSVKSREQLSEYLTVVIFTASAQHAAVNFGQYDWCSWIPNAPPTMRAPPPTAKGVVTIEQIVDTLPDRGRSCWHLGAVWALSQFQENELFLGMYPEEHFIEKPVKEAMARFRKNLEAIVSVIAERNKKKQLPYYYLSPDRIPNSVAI
Outline: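 5-LO expressed from pT3-5LO in E. coli BL21(DE3), semi-purified on ATP-agarose, diluted in PBS with 1 mM EDTA and 1 mM ATP. Preincubated with compound 10 min at 4 °C, then 30 s at 37 °C. Started with 2 mM CaCl2 plus 20 μM arachidonic acid; 10 min at 37 °C; ice-cold methanol stop. Three to four experiments.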

[2] = tested on: Radical scavenging activity; assay: Antioxidant activity assessed as DPPH free radical scavenging activity at 10 uM after 30 mins […] by spectrophotometric analysis; assay type: functional
LNCaP = assay: Cytotoxicity against human LNCAP cells assessed as cell viability after 24 hrs by MTT assay; assay type: cell-based
Outline: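 LNCaP seeded at 10⁴ cells/well and exposed 24 h. MTT added, then 4 h at 37 °C, 5% CO2, dark. Medium removed and formazan dissolved in DMSO; absorbance at 570 nm.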

PBMC = assay: Cytotoxicity against human PBMCs assessed as cell viability after 24 hrs by MTT assay; assay type: cell-based
Outline: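 Human PBMC (2 × 10⁵/well), 24 h exposure. MTT then 4 h at 37 °C in darkness. Formazan solubilized with 10% SDS in 20 mM HCl; absorbance 550 nm. Viability relative to untreated cells; IC50 derived.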

[3] = target: Prostaglandin G/H synthase 1 (Homo sapiens, UniProt P23219); assay: Inhibition of COX1-mediated PGE2 production in human platelets assessed as residual activity by measuring formation of 12-HHT from arachidonic acid preincubated at 10 uM for 5 mins measured after 5 mins by RP-HPLC analysis relative to control
Prostaglandin G/H synthase 1, sequence (P23219 whole entry): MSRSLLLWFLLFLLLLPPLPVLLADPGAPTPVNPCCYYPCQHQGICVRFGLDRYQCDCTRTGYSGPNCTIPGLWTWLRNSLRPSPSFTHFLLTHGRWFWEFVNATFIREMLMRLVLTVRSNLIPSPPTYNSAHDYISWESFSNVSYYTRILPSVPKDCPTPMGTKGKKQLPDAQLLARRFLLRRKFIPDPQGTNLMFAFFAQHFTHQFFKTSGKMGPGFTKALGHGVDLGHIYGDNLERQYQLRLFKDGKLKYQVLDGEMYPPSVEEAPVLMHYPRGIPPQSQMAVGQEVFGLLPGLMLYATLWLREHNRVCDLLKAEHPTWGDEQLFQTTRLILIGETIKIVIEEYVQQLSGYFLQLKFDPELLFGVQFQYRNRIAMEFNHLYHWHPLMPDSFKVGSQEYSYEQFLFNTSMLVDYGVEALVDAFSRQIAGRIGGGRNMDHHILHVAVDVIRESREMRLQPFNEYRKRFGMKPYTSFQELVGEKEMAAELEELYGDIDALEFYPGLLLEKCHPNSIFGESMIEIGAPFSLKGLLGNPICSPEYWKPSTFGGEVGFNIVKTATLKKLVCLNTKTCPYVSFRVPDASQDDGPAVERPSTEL
Outline: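 Washed human platelets, 10⁸/mL in PBS pH 7.4 with 1 mM CaCl2: 5 min compound preincubation at room temperature, then 1 min at 37 °C. Arachidonic acid 5 μM added; 5 min at 37 °C. 12-HHT extracted and measured by RP-HPLC.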

[4] = Aqueous stability of the compound in at 2 uM in 10 mM aqueous ammonium bicarbonate at pH 7.9 assessed as formation of trans-6-(4'-hydroxy-3'-methoxyphenyl)-2,4-dioxo-5-hexenal measured as residual amount of compound by reversed phase liquid chromatography-coupled mass spectrometry; assay type: physicochemical; conditions: buffer, pH 7.9, 2 µM
Outline: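 Compounds at 2 μM in 10 mM aqueous ammonium bicarbonate pH 7.9, incubated 30 min at 37 °C. Analysed by UPLC-MS on a C18 column, gradient acetonitrile/water with 0.07% formic acid, at 0.7 mL/min. Residual amount given as % of control; three to four independent experiments.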

[5] = target: T1, Polyunsaturated fatty acid 5-lipoxygenase; assay: Inhibition of 5-LO in human neutrophils using arachidonic acid as substrate preincubated for 15 mins measured after 10 mins by HPLC analysis
Outline: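 Fresh human neutrophils, 1 × 10⁷/mL in PBS pH 7.4 with 1 mM CaCl2 and 1 mg/mL glucose, preincubated 15 min at 37 °C. LTB4, its all-trans isomers and 5-H(P)ETE by HPLC.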

[6] = target: T2, Prostaglandin G/H synthase 1 (Ovis aries) (UniProt P05979); assay: Inhibition of purified ovine COX-1 assessed as residual activity by measuring formation of 12-HHT from arachidonic acid preincubated at 10 uM for 5 mins before substrate addition measured after 5 mins by HPLC analysis relative to control
T2 sequence (whole entry): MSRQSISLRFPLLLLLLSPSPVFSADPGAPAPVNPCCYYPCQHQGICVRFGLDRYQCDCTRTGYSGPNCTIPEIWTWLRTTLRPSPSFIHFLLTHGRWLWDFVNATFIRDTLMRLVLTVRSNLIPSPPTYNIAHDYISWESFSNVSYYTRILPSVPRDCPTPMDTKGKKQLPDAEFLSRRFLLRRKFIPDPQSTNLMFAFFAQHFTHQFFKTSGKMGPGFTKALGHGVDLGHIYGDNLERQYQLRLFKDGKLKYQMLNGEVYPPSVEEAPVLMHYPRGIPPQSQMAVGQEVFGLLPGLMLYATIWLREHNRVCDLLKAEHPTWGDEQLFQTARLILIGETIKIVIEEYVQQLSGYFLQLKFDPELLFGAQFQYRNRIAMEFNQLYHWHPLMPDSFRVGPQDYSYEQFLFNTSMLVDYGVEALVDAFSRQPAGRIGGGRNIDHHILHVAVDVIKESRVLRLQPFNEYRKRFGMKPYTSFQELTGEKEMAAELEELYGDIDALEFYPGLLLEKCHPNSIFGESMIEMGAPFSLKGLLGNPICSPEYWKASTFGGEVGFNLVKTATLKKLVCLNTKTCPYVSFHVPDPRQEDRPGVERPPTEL
Outline: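 Purified ovine COX-1 (50 units) in 100 mM Tris pH 8 with 5 mM glutathione, 5 μM hemoglobin and 100 μM EDTA. Preincubated 5 min at 4 °C then 1 min at 37 °C. 5 μM arachidonic acid added; 12-HHT extracted after 5 min and measured by HPLC. Residual activity at 10 μM, three independent experiments.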

| Compound | IC50 [1] [µM] | inhibition [3] | Stability [4] | IC50 [5] [µM] | inhibition [6] | Activity [2] [%] | IC50 (LNCaP) [µM] | IC50 (PBMC) [µM] |
| --- | --- | --- | --- | --- | --- | --- | --- | --- |
| COc1cc(/C=C/C(=O)CC(=O)c2ccc(O)c(OC)c2)ccc1O | 2.3 | inactive | 72% | 9.9 | inactive | 80.2 | > 50 | > 50 |
| COc1cc(CCC(=O)CC(=O)CCc2ccc(O)c(OC)c2)ccc1O [TETRAHYDROCURCUMIN] | 3.2 | inactive | Unstable | – | inactive | 62.2 | > 50 | > 50 |
| COc1cc(/C=C/c2cc(-c3ccc(O)c(OC)c3)[nH]n2)ccc1O | 0.09 | inactive | Unstable | 1.9 | inactive | 70.3 | > 50 | > 50 |
| COc1cc(/C=C/c2cc(/C=C/c3ccc(O)c(OC)c3)[nH]n2)ccc1O [CURCUMIN PYRAZOLE] | 0.07 | – | Unstable | 0.7 | inactive | 59.6 | > 50 | > 50 |

Now from value to molecule, other results behind:

| IC50 [1] [µM] | inhibition [3] | Stability [4] | IC50 [5] [µM] | inhibition [6] | Compound | Activity [2] [%] | IC50 (LNCaP) [µM] | IC50 (PBMC) [µM] |
| --- | --- | --- | --- | --- | --- | --- | --- | --- |
| 0.5 | inactive | Unstable | 1.7 | – | COc1cc(/C=C/C(=O)/C=C/c2cc(CC=C(C)C)c(O)c(OC)c2)cc(CC=C(C)C)c1O | 75.8 | 43.8 | > 50 |
| 0.7 | inactive | Unstable | – | – | COc1cc(/C=C/C(=O)CC(=O)/C=C/c2cc(CC=C(C)C)c(O)c(OC)c2)cc(CC=C(C)C)c1O | 57.9 | > 50 | > 50 |
| – | – | 41.6% | – | inactive | COc1cc(/C=C/C(=O)CC(=O)/C=C/c2ccc(O)c(OC)c2)ccc1O [CURCUMIN] | 63.9 | 36 | 34.8 |
| 0.8 | inactive | Unstable | 5.2 | inactive | COc1cc(/C=C/C(=O)/C=C/c2ccc(O)c(OC)c2)ccc1O | 80.7 | 10 | 34.7 |
| 0.1 | inactive | Unstable | 0.8 | inactive | COc1cc(/C=C/c2cc(/C=C/c3cc(CC=C(C)C)c(O)c(OC)c3)[nH]n2)cc(CC=C(C)C)c1O | 57.3 | > 50 | > 50 |
